According to ChEMBL document CHEMBL1153726, “Synthesis and anticancer activity of sclerophytin-inspired hydroisobenzofurans” (Bioorg Med Chem Lett, 2009):

Experiment: Antitumor activity against human KB3 cells after 96 hrs by MTT assay
Type: functional, cell-based
Details: KB3, 96 h
How it was run: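 Human KB-3 carcinoma cells exposed to increasing compound concentrations; viability read by MTT colorimetric assay after 96 h. Values are means of triplicate assays, expressed relative to untreated controls.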

Row | SMILES | IC50
1 | C=C(C)[C@H]1CC=C(C)[C@@]2(O)[C@@H]1[C@H](c1cccc(Br)c1)O[C@@H]2C(=O)OCC | 3 µM
2 | C=C(C)[C@H]1CC(=O)C(C)=C2[C@@H](C(=O)OCC)O[C@@H](c3cccc(Br)c3)[C@@H]21 | 30 µM
3 | C=C(C)[C@H]1CC=C(C)[C@@]2(O)[C@@H]1[C@H](c1ccccn1)O[C@@H]2C(=O)OC | 100 µM
4 | C=C(C)[C@H]1CC(=O)C(C)=C2[C@@H](C(=O)OCC)O[C@@H](c3ccccc3Br)[C@@H]21 | 70 µM
5 | C=C(C)[C@H]1CC=C(C)C2=CO[C@@H](c3cccc4ccccc34)[C@@H]21 | > 100 µM
6 | C=C(C)[C@H]1CC=C(C)[C@@]2(O)[C@@H]1[C@H](c1cccc(Cl)c1Cl)O[C@@H]2C(=O)OCC | 5 µM
7 | C=C(C)[C@H]1CC=C(C)C2=CO[C@@H](c3ccco3)[C@@H]21 | 2 µM
8 | C=C(C)[C@H]1CC=C(C)[C@@]2(O)[C@@H]1[C@H](c1ccccc1Br)O[C@@H]2C(=O)OCC1CC1 | 50 µM
9 | C=C(C)[C@H]1CC=C(C)[C@@]2(O)[C@@H]1[C@H](c1cccc3ccccc13)O[C@@H]2C(=O)OC | 10 µM
